# Test results published in ChEMBL document CHEMBL1123741 (J Med Chem, 1987).
# B1: Thymidine kinase, cytosolic (Homo sapiens), P04183 (protein)
# chain: MSCINLPTVLPGSPSKTRGQIQVILGPMFSGKSTELMRRVRRFQIAQYKCLVIKYAKDTRYSSSFCTHDRNTMEALPACLLRDVAQEALGVAVIGIDEGQFFPDIVEFCEAMANAGKTVIVAALDGTFQRKPFGAILNLVPLAESVVKLTAVCMECFREAAYTKRLGTEKEVEVIGGADKYHSVCRLCYFKKASGQPAGPDNKENCPVPGKPGEAVAARKLFAPQQILQCSPAN
# Columns and labels:
# [1] = tested on: Vero; experiment: Compound was evaluated for antiviral activity against Herpes simplex virus (HSV) -2 (MS) in Vero cell cultures; format: functional; conditions: Chlorocebus sabaeus, read-out: ID50 (the source's name)
# Method in brief: (§1)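 Vero cell cultures were infected with HSV-1 strain BWˢ or HSV-2 strain MS. Antiviral activity was read by the dye-uptake method. The 50% inhibitory dose (ID50) was obtained by linear regression.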
# [2] = tested on: Mus musculus; experiment: Compound was evaluated for its effect of HSV -2 induced mortality in mice measured as survivors/total (%) at the dose of 12.5 mg/kg per day; 2/10; format: functional
# Method in brief: (§2)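 Female Swiss mice, 16–18 g, anesthetized and inoculated intracerebrally with 10 LD50 of HSV 2 (G strain), then randomized into groups of 8–12. Dosing was ip, b.i.d. for 5 consecutive days, starting 1 h postinfection. Mortality was followed for 21 days. P values were from the two-tailed Fisher exact test for survivors and the Gehan-Wilcoxon test for mean survival time.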
# [3] = species: Cavia porcellus; experiment: Compound (5%) was evaluated for its effect on (no. of areas = 4)mean peak lesion score in HSV-1 cutaneous infection of guinea pig; expressed as mean peak lesion score; format: functional
# [4] = tested on: Mus musculus; experiment: Compound was evaluated for its effect of HSV -2 induced mortality in mice measured as survivors/total (%) at the dose of 100 mg/kg per day; 3/8; format: functional; method in brief: as §2
# [5] = tested on: Mus musculus; experiment: Compound was evaluated for its effect on HSV -2 induced mortality in mice measured as mean survival time (MST) at the dose of 100 mg/kg per day; format: functional; method in brief: as §2
# [6] = tested on: Mus musculus; experiment: Compound was evaluated for its effect on HSV -2 induced mortality in mice measured as mean survival time (MST) at the dose of 50 mg/kg per day; format: functional; method in brief: as §2
# [7] = species: Cavia porcellus; experiment: Compound (5%) was evaluated for its effect on (no. of areas = 4) time to start healing in HSV-1 cutaneous infection of guinea pig; expressed as time to start healing; format: functional
# [8] = tested on: Mus musculus; experiment: Compound was evaluated for its effect on HSV -2 induced mortality in mice measured as mean survival time (MST) at the dose of 25 mg/kg per day; format: functional; method in brief: as §2
# [9] = tested on: Mus musculus; experiment: Compound was evaluated for its effect of HSV -2 induced mortality in mice measured as survivors/total (%) at the dose of 50 mg/kg per day; 4/10; format: functional; method in brief: as §2
# [10] = tested on: Vero; experiment: Compound was evaluated for antiviral activity against Herpes simplex virus (HSV) -1 (BW) in Vero cell cultures; format: functional; conditions: Chlorocebus sabaeus, read-out: ID50 (the source's name); method in brief: as §1
# [11] = tested on: Mus musculus; experiment: Compound was evaluated for its effect on HSV -2 induced mortality in mice measured as mean survival time (MST) at the dose of 12.5 mg/kg per day; format: functional; method in brief: as §2
# [12] = species: Cavia porcellus; experiment: Compound (5%) was evaluated for its effect on (no. of areas = 4)maximum score in HSV-1 cutaneous infection of guinea pig; expressed as maximum score; format: functional
# [13] = tested on: Mus musculus; experiment: Compound was evaluated for its effect of HSV -2 induced mortality in mice measured as survivors/total (%) at the dose of 25 mg/kg per day; 3/9; format: functional; method in brief: as §2
# [14] = species: Cavia porcellus; experiment: Compound (5%) was evaluated for its effect on (no. of areas = 4) mean area under lesion score-day curve in HSV-1 cutaneous infection of guinea pig; expressed as mean area under lesion score-day curve; format: functional
# [15] = tested on: Mus musculus; experiment: Compound was evaluated for its effect ofHSV -2 induced mortality in mice measured as survivors/total (%) at the dose of 12.5 mg/kg per day; 2/10; format: functional; method in brief: as §2
# [16] = tested on: Mus musculus; experiment: Compound was evaluated for its effect ofHSV -2 induced mortality in mice measured as survivors/total (%) at the dose of 100 mg/kg per day; 5/10; format: functional; method in brief: as §2
# [17] = tested on: Mus musculus; experiment: Compound was evaluated for its effect on HSV -2 induced mortality in mice measured as mean survival time (MST) at the dose of 200 mg/kg per day; format: functional; method in brief: as §2
# [18] = tested on: Mus musculus; experiment: Compound was evaluated for its effect ofHSV -2 induced mortality in mice measured as survivors/total (%) at the dose of 25 mg/kg per day; 0/10; format: functional; method in brief: as §2
# [19] = tested on: Mus musculus; experiment: Compound was evaluated for its effect on HSV -2 induced mortality in mice measured as survivors/total (%) at the dose of 200 mg/kg per day; 6/12; format: functional; method in brief: as §2
# [20] = tested on: Mus musculus; experiment: Compound was evaluated for its effect ofHSV -2 induced mortality in mice measured as survivors/total (%) at the dose of 50 mg/kg per day; 3/10; format: functional; method in brief: as §2
# [21] = species: Cavia porcellus; experiment: Compound (5%) was evaluated for its effect on (no. of areas = 3) mean area under lesion score-day curve in HSV-1 cutaneous infection of guinea pig; expressed as mean area under lesion score-day curve; format: functional
# [22] = species: Cavia porcellus; experiment: Compound (5%) was evaluated for its effect on (no. of areas = 3) time to start healing in HSV-1 cutaneous infection of guinea pig; expressed as time to start healing; format: functional
# [23] = species: Cavia porcellus; experiment: Compound (5%) was evaluated for its effect on (no. of areas = 3)maximum score in HSV-1 cutaneous infection of guinea pig; expressed as maximum score; format: functional
# [24] = tested on: Human alphaherpesvirus 1; experiment: Compound (5%) was evaluated for its effect on (no. of areas = 3)mean peak lesion score in HSV-1 cutaneous infection of guinea pig; expressed as mean peak lesion score; format: functional
# [25] = tested on: Mus musculus; experiment: Compound was evaluated for its effect of HSV -2 induced mortality in mice measured as survivors/total (%) at the dose of 200 mg/kg per day; 6/10; format: functional; method in brief: as §2
# [26] = tested on: Mus musculus; experiment: Compound was evaluated for its effect of HSV -2 induced mortality in mice measured as survivors/total (%) at the dose of 25 mg/kg per day; 5/10; format: functional; method in brief: as §2
# [27] = tested on: Mus musculus; experiment: Compound was evaluated for its effect of HSV -2 induced mortality in mice measured as survivors/total (%) at the dose of 100 mg/kg per day; 3/10; format: functional; method in brief: as §2
# [28] = tested on: Mus musculus; experiment: Compound was evaluated for its effect of HSV -2 induced mortality in mice measured as survivors/total (%) at the dose of 50 mg/kg per day; 5/10; format: functional; method in brief: as §2
# [29] = species: Cavia porcellus; experiment: Compound (5%) was evaluated for its effect on (no. of areas =3) time to start healing in HSV-1 cutaneous infection of guinea pig; expressed as time to start healing; format: functional
# [30] = substrate: O=c1[nH]c(=O)n([C@@H]2O[C@H](CO)[C@@H](O)[C@@H]2F)cc1I; conditions: Chlorocebus sabaeus; Vero
# [31] = substrate: Cc1cn([C@@H]2O[C@H](CO)[C@@H](O)[C@@H]2F)c(=O)[nH]c1=O; conditions: Chlorocebus sabaeus; Vero
# [32] = substrate: NC1=NC(=O)C2N=CN(COCCO)C2=N1; conditions: Chlorocebus sabaeus; Vero
Molecule,IC50 [1] [µg/mL],Activity [2] [%],Activity [3],MST [5] [days],MST [6] [days],Activity [7] [days],MST [8] [days],IC50 [10] [µg/mL],MST [11] [days],Activity [12] [days],Activity [14],MST [17] [days],Activity [21],Activity [23] [days],other results
NC1=NC(=O)C2N=CN(COCCO)C2=N1 (stereo not given),1.1,2,2.5,13,10,6.25,10,0.7,8,4,15.2,–,–,–,Activity [4]: 3%; Activity [9]: 4%; Activity [13]: 3%
CCc1cn([C@@H]2O[C@H](CO)[C@@H](O)[C@@H]2F)c(=O)[nH]c1=O,2.7,–,1.5,18,12,6.5,9,0.99,8,3,10,19,–,–,Activity [15]: 2%; Activity [16]: 5%; Activity [18]: 0%; Activity [19]: 6%; Activity [20]: 3%
Cc1cn([C@@H]2O[C@H](CO)[C@@H](O)[C@@H]2F)c(=O)[nH]c1=O [5-METHYL-2'-FLUOROARAURACIL],0.13,–,–,–,–,–,–,1.3,–,–,–,–,2.7,2.67,Activity [22]: 5.33 days; Activity [24]: 0.75
O=c1[nH]c(=O)n([C@@H]2O[C@H](CO)[C@@H](O)[C@@H]2F)cc1I [FIALURIDINE],0.64,2,1,13,18,–,18,0.96,10,–,–,21,9.6,3,Activity [25]: 6%; Activity [26]: 5%; Activity [27]: 3%; Activity [28]: 5%; Activity [29]: 4.67 days
B1,–,–,–,–,–,–,–,–,–,–,–,–,–,–,Ki [30]: 53 µM; Ki [31]: 60 µM; Ki [32]: > 4920 µM
